Laboratory results from PMC10694493 (Cell Reports Methods, 2023).

Assay: B2LiVe 1D-1H amide-selective NMR, solution-to-membrane partitioning
Format: binding
Conditions: POPC:POPG 9:1 LUV; 3 μM protein; pH 4.2
Procedure, shortened: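 Test protein held constant while POPC:POPG 9:1 LUV (reverse-phase evaporation, 40 mM stock, extruded through 1.2 μm filters) are titrated from 0 to 2 mM. Buffer: 20 mM HEPES-Na, 20 mM NaCl, 5% D2O, 25°C. 1D amide-selective HET-SOFAST 1H spectra at 800 MHz, PC9 120° pulse centred at 9.5 ppm. Fraction in solution is taken from the amide integral after subtracting the highest-lipid vesicle spectrum.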

B1: apo-Mb: apo-myoglobin, 16.9 kDa amphitropic protein, Sigma-Aldrich (protein, UniProt P68082 2-154, looked up)
Myoglobin: GLSDGEWQQVLNVWGKVEADIAGHGQEVLIRLFTGHPETLEKFDKFKHLKTEAEMKASEDLKKHGTVVLTALGGILKKKGHHEAELKPLAQSHATKHKIPIKYLEFISDAIIHVLHSKHPGDFGADAQGAMTKALELFRNDIAAKYKELGFQG
modifications: heme-free
In the case of B1, the “NMR signal remaining at the highest lipid concentration” value is reported as “completely disappears”.
